Screens from PubChem.
FXIIa inh 1536 = inhibitors of human coagulation factor XIIa | hit rate 0.3% among 220,000 | P00748 | purified FXIIa, Boc-QGR-AMC fluorogenic substrate, 2 h | inhibition, % at 5 µM; in the data active = inhibition above about 40%;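 also: 0% = enzyme with no compound and 100% = blank without enzyme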
m-calpain inh = inhibitors of pig calpain II | purified calpain II, fluorogenic peptide substrate, 30 min | inhibition, % at 16 µM | hit rate 0.37% among 220,000;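 active = inhibition above about 50%, limit read from the data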
Thrombin inh = blocks human thrombin protease activity; hit rate 0.26% among 220,000; P00734; alpha-thrombin, Boc-VPR-AMC fluorogenic substrate cleavage; inhibition, % at 5 µM;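 active = inhibition at or above 40%; inactive = inhibition below 40%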;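 also: 0% = enzyme with no compound and 100% = wells without enzyme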
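Material: human alpha-thrombin protein. Incubation: reaction at ambient temperature. Technique: fluorescence of released AMC, ex 355 nm, em 460 nm. Control set: no-compound enzyme wells and no-enzyme blanks. Also added: Boc-VPR-AMC substrate, 15 µM final. Buffer or medium: pH 7.5 Tris (50 mM) with NaCl 150 mM, Tween 20 0.05%.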
FXIa inh = blocks human coagulation factor XIa protease activity | P03951 | purified FXIa, Boc-Glu-Ala-Arg-AMC fluorogenic substrate | inhibition, % at 5 µM | hit rate 0.14% among 220,000 | AID 798;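 active = inhibition of at least 40%; inactive = inhibition below 40%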;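 also: fluorescence of freed AMC excited at 355 nm; 0% = enzyme without compound and 100% = no enzyme blank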
Target sequence (P03951 19-387 limits assumed): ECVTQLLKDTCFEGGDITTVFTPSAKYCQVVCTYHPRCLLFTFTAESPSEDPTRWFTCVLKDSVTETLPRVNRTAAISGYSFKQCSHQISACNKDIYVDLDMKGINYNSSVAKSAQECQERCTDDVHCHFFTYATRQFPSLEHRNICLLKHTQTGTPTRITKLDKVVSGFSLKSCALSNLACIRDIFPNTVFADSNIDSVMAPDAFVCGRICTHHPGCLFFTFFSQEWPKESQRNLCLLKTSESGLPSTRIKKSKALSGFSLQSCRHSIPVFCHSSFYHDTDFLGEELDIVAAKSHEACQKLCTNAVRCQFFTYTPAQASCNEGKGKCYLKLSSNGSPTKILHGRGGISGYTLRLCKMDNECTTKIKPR
Target sequence (P03951 388-625 limits assumed): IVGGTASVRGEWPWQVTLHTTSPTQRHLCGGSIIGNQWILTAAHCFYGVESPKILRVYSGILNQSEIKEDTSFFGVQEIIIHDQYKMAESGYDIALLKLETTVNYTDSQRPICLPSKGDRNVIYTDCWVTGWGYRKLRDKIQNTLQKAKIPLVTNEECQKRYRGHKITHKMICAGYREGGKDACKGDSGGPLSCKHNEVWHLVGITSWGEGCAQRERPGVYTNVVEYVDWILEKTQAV
Furin inhibitor = blocks human furin protease activity. P09958. purified furin, fluorogenic substrate cleavage. inhibition, % at 20 µM or 30 µM. hit rate 0.061% among 220,000. AID 463115; in the data active = inhibition above about 25%
hK5 inh = inhibitors of human kallikrein 5. recombinant hK5, fluorogenic AMC substrate cleavage. inhibition, % at 5 µM. hit rate 0.59% among 210,000;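 active = inhibition of 40% or more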;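 also: 0% = enzyme controls without compound and 100% = no-enzyme blanks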
Numbers without * were called inactive; i = inactive; nt = no result shown. The list is not random: actives were taken first. Their share in the collection is about 1.4%.

SMILES	FXIIa inh 1536	m-calpain inh	Thrombin inh	FXIa inh	Furin inhibitor	hK5 inh
CSc1ccc(N=Nc2c(C)[nH]n(C)c2=O)cc1	13	19	4	4	26*	3
Cc1cc(C)cc(NC(=S)N(Cc2cccc(Br)c2)CC2CCC(C(=O)O)CC2)c1 (centres undefined)	13	-85	-8	3	-14	-6
CCOC(=O)C1(CCc2ccccc2)CCN(Cc2cccc3nccnc23)CC1	9	-27	-10	0	-21	3
COCCCNC(=O)CSc1nc2ccccc2c(=O)n1CCC(=O)NCCc1ccc(OC)c(OC)c1	8	28	13	-2	-6	3
Cc1ccc2ncnc(Nc3ccc(C)c(C)c3)c2c1	9	-4	2	2	-16	-2
Cn1c(NC(=O)/C=C\c2ccccc2)cc(=O)n(C)c1=O	7	64*	-6	-3	-10	-4
O=C(NNC1=NCCC1)c1cccc(S(=O)(=O)N2CCOCC2)c1	9	16	-6	7	-17	2
O=C(c1cnc2sccn2c1=O)N(Cc1ccccc1)c1ccccn1	6	85*	-8	-10	-13	6
Cc1ccc(C)c2[nH]c(=O)c(CN(Cc3nnnn3C3CCCCC3)CC3CCCO3)cc12 (centres undefined)	41*	-20	-8	6	-5	-10
COc1ccc(C(=O)N/N=C/c2cc3ccccc3[nH]c2=O)cc1	60*	i	34	52*	-12	21
C=C(C)Cn1c(=O)c(NC(=O)c2ccccc2)c2n(c1=S)CCC2	20	20	25	16	-7	41*
CC(NC(=O)c1cnc2n(c1=O)CCS2)c1ccccc1 (centres undefined)	5	13	-2	-5	-12	41*
Cc1ccc(S(=O)(=O)NN2C(=O)/C(=C/c3cccn3C)SC2=S)cc1	34	19	20	5	-5	41*
Cc1ccc(C(C)C)c(OCCNC(=S)Nc2cccc3ccccc23)c1	-4	51*	-1	-4	-18	-31
O=C1/C(=C/C=C/c2ccco2)SC(=S)N1NS(=O)(=O)c1ccccc1	23	49	22	11	3	14
CCCCOP(=O)(c1ccc(N(C)C)cc1)C(Nc1ccccc1)c1ccccc1 (centres undefined)	1	40	-4	0	16	-13
O=[N+]([O-])c1cccc(/C=N\N=C2c3ccccc3-c3ccccc32)c1O	28	61*	5	22	-4	-10
O=C(Nc1cccc([N+](=O)[O-])c1)c1cccc(C(=O)Nc2cccc([N+](=O)[O-])c2)c1	9	56*	1	-1	-4	-21
CCCCCc1nc2c(=O)[nH]c3ccccc3c2o1	4	2	-4	-6	-19	4
O=C(CN(C(=O)c1ccccc1Cl)C1CCCCC1)Nc1ccc(Cl)c([N+](=O)[O-])c1	70*	-31	0	5	-19	1
Cn1c(C(=O)N2CCN(c3ncccn3)CC2)cc2c(=O)n(C)c3ccccc3c21	32	12	0	4	-14	46*
O=C(O)c1ccccc1OC(=O)C12CC3CC(CC(C3)C1)C2	5	-21	-4	-3	-20	1
CCN(CC)CCCNCC(=O)Nc1ccc(OC)c(Cl)c1	37	22	11	40	-8	42*
CSc1cc(-c2ccccc2)n(Cc2c(Cl)cccc2Cl)c(=O)c1C#N	10	1	3	-14	11	15
CCS(=O)(=O)n1nc(-c2cccnc2)nc1NCc1ccc(F)cc1	4	8	15	1	-21	nt
SMILES	FXIIa inh 1536	m-calpain inh	Thrombin inh	FXIa inh	Furin inhibitor	hK5 inh
CC(C)c1cc(-c2cc(C(=O)NCc3ccccc3)on2)nc(NC2CCCC2)n1	11	14	3	3	-28	3
Cc1ccccc1NC(=S)NCc1ccco1	15	-10	-5	10	-22	-13
COc1cc(OC)c(C2C(C(=O)O)c3ccccc3C(=O)N2C)cc1OC (centres undefined)	13	11	2	5	-14	-5
COC(=O)c1ccc2nc(NC(=O)CN3C(=O)CCC3=O)sc2c1	21	2	15	13	-22	50*
Cc1cc(/N=C/N(C)C)on1	2	-3	-9	1	-9	-6
CCN1/C(=C/c2ccc3cc(C)cc(C)c3[n+]2CC)Sc2cc(C)ccc21	7	39	-3	-1	0	4
CCOC(=O)CN(C(=O)CSc1nnc2c(n1)[nH]c1ccc(F)cc12)c1ccccc1	10	59*	0	7	-8	0
Cc1cc(C(=O)OCC(=O)N2CC(=O)Nc3ccccc32)c(C)n1-c1ccccc1	10	10	9	5	-11	60*
C=CCNc1oc(-c2ccc(OCC)cc2)nc1C#N	-5	-229	-8	-8	-13	-3
CN1CCN(C(=O)c2ccccc2NC(=O)C(C)(C)C)CC1	11	-3	2	4	-3	-7
Cc1ccc(NCC(=O)N/N=C/c2cc(O)ccc2[N+](=O)[O-])cc1	12	23	0	1	-7	-2
Cc1nc(NC(=O)c2ccccc2)nc2cc3c(cc12)OCO3	12	-12	-2	3	-16	0
COC(=O)c1ccc(COC(=O)CCS(=O)(=O)c2ccc(C)cc2)cc1	4	14	-3	-2	-22	2
Cc1cc(Br)c2[nH]c3c(c2c1)CCCC3=O	54*	-98	3	31	-13	0
O=C(c1cc2cc(Br)ccc2o1)N1CCCC1	nt	3	57*	37	-2	18
CSc1ccccc1C(=O)C1CCCN(S(=O)(=O)N(C)C)C1 (centres undefined)	102*	24	13	33	-7	39
FC(F)(F)c1cccc(Cn2cnc(NC(=S)NCCc3ccccc3)n2)c1	1	-24	-1	-3	-21	-8
COc1ccc(C(=O)Nc2ccc(S(=O)(=O)NC(C)(C)C)cc2)cc1[N+](=O)[O-]	10	54*	-3	3	-10	29
CCN(CC)c1ccc(NC(=O)c2nc3nc(C)cc(C(F)F)n3n2)cc1	11	4	22	9	-20	48*
CCc1cccc(CC)c1NC(=O)c1cccc(N)c1	4	-77	46*	-13	-17	-20
O=C(NCC(=O)N1CCN(S(=O)(=O)/C=C/c2ccccc2)CC1)c1ccccc1F	57*	30	nt	26	-4	39
CCN1CCS/C1=C\C=C\C1=[N+](CC)CCS1	18	20	5	6	43*	19
Nc1ccnn1Cc1cccs1	43*	20	22	8	-12	79*
O=C(COC(=O)c1cccc(F)c1)NC1CC1	7	-30	-12	-3	-22	5
